ChEMBL document CHEMBL5705906 (Nat Commun, 2017)
The source made the active and inactive calls. No cut-off for these calls is given here.

Assays:
BaF3 [1] = experiment: Inhibition of EGFR-C797S/T790M/del19 mutant in mouse BaF3 cells assessed as reduction in Akt phosphorylation incubated for 6 hrs by Western blotting analysis; type: cell-based
BaF3 [2] = experiment: Inhibition of EGFR-T790M/del19 mutant in mouse BaF3 cells assessed as inhibition of EGFR phosphorylation at 10 to 1000 nM incubated for 6 hrs by Western blotting analysis; type: cell-based; conditions: dose 10-1000 nM
Summary of the method: (§1)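 Ba/F3 cells carrying the stated EGFR mutant were made IL-3-independent after 1 week of 7 µM blasticidin selection. They were grown in low-glucose DMEM with 10% FBS and exposed to inhibitor for 6 h. Cells were washed in cold PBS, lysed in SDS buffer (100 mM Tris, 1% SDS, 10% glycerol) and boiled 5 min. Protein was measured by BCA, run on SDS-PAGE, transferred to PVDF, blocked in 5% BSA or milk/TBS-T, and immunoblotted.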

BaF3 [3] = experiment: Inhibition of EGFR-del19 mutant in mouse BaF3 cells assessed as inhibition of ERK phosphorylation at 10 to 1000 nM incubated for 6 hrs by Western blotting analysis; type: cell-based; conditions: dose 10-1000 nM; summary of the method: as §1
BaF3 [4] = experiment: Inhibition of EGFR-T790M/del19 mutant in mouse BaF3 cells assessed as inhibition of S6 phosphorylation at 10 to 1000 nM incubated for 6 hrs by Western blotting analysis; type: cell-based; conditions: dose 10-1000 nM; summary of the method: as §1
BaF3 [5] = type: cell-based; conditions: Mus musculus, dose 10-1000 nM, time 6.0 hrs
BaF3 [6] = type: cell-based; conditions: Mus musculus, dose 10-1000 nM, time 6.0 hrs; remark: listed apart in the source
BaF3 [7] = experiment: Inhibition of EGFR-C797S/T790M/L858R mutant expressed in mouse BaF3 cells assessed as inhibition of Akt phosphorylation at 10 to 1000 nM incubated for 6 hrs by Western blotting analysis; type: cell-based; conditions: dose 10-1000 nM
Summary of the method: (§2)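 Ba/F3 cells expressing EGFR-L858R-series mutants treated with inhibitors for 6 h. SDS lysates quantified by BCA, run on SDS-PAGE and blotted to PVDF. Probed for phospho-EGFR (Tyr1068), total EGFR and downstream phospho-proteins.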

BaF3 [8] = experiment: Inhibition of EGFR-C797S/T790M/L858R mutant in mouse BaF3 cells assessed as inhibition of S6 phosphorylation at 10 to 1000 nM incubated for 6 hrs by Western blotting analysis; type: cell-based; conditions: dose 10-1000 nM; summary of the method: as §2
PC-9 [9] = experiment: Inhibition of EGFR T790M/del19 mutant in human PC-9 cells assessed as reduction in EGFR phosphorylation at 10 to 1000 nM by Western blotting analysis; type: cell-based; conditions: dose 10-1000 nM
PC-9 [10] = experiment: Anti-tumor activity against EGFR T790M/del19 mutant expressing gefitinib-resistant human PC-9 cells xenografted in Balb-c nu/nu mouse assessed as growth inhibition at 75 mg/kg, po administered for 42 days; type: functional, organism-based; conditions: time 42.0 day
PC-9 [11] = experiment: Anti-tumor activity against EGFR T790M/del19 mutant expressing gefitinib-resistant human PC-9 cells xenografted in Balb-c nu/nu mouse assessed as prolonged survival at 75 mg/kg, po administered for 42 days; type: functional, organism-based; conditions: time 42.0 day
[12] = Cytotoxicity against mouse Ba/F3 EGFR-Del19/T790M/C797S cells assessed as inhibition of cell viability by measuring fold change at 30 nM incubated for 72 hrs in presence of cetuximab by CellTiter-Glo assay relative to brigatinib alone; type: functional
PC-9 [13] = experiment: Anti-tumor activity against human PC-9 cells expressing EGFR-C797S/T790M/del19 mutant xenografted in Balb-c nu/nu mouse assessed as prolonged survival at 75 mg/kg, po administered for 60 days and measured twice weekly in presence of cetuximab; type: functional, organism-based; conditions: time 60.0 day
Summary of the method: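 PC9 EGFR-C797S/T790M/del19 xenografts in Balb-c nu/nu mice, randomized at ~200 mm³. […] Tumour volume 0.5×length×width² and body weight measured twice weekly. Survival shown by Kaplan-Meier curve. N = 6. Mann-Whitney U test on tumour volume at day 23.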

PC-9 [14] = experiment: Anti-tumor activity against human PC-9 cells expressing EGFR-C797S/T790M/del19 mutant xenografted in Balb-c nu/nu mouse assessed as decreased tumor growth at 75 mg/kg, po administered for 60 days and measured twice weekly in presence of panitumumab; type: functional, organism-based; conditions: time 60.0 day
Summary of the method: (§3)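 PC9 EGFR-C797S/T790M/del19 xenografts in Balb-c nu/nu mice, randomized at ~200 mm³. […] Tumour volume 0.5×length×width² measured twice weekly. Survival by Kaplan-Meier. N = 6. Mann-Whitney U test at days 16 and 23.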

PC-9 [15] = experiment: Anti-tumor activity against human PC-9 cells expressing EGFR-C797S/T790M/del19 mutant xenografted in Balb-c nu/nu mouse assessed as prolonged survival at 75 mg/kg, po administered for 60 days and measured twice weekly in presence of panitumumab; type: functional, organism-based; conditions: time 60.0 day; summary of the method: as §3
MGH121 = experiment: Anti-tumor activity against human MGH121 cells expressing EGFR-C797S/T790M/del19 mutant xenografted in SCID-beige mouse assessed as tumor shrinkage at 75 mg/kg, po administered for 40 days and measured twice weekly; type: functional, organism-based; conditions: time 40.0 day
Summary of the method: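 MGH121-res2 cells (EGFR-C797S/T790M/del19) implanted s.c. in SCID-beige mice. Randomized at mean tumour ~200 mm³. […] Tumour volume 0.5×length×width² and body weight measured twice weekly. N = 6, mean ± s.d. Mann-Whitney U test on day 42.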

[16] = Toxicity against SCID-beige mouse xenografted with human MGH121 cells expressing EGFR-C797S/T790M/del19 mutant assessed as change in body weight at 75 mg/kg, po administered for 40 days and measured twice weekly in presence of cetuximab; type: organism-based; conditions: in vivo, 960 h, time 40 day
Summary of the method: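 SCID-beige mice with subcutaneous MGH121-res2 implants were randomized to vehicle or treatment at a mean tumour volume of ~200 mm³. […] Body weight was measured twice weekly, N=6 per group.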

BaF3 [17] = conditions: Mus musculus, dose 10-1000 nM
BaF3 [18] = conditions: Mus musculus, dose 10-1000 nM, time 6.0 hrs
[19] = test system: Epidermal growth factor receptor (Homo sapiens), P00533 [UNDEFINED MUTATION]; conditions: PC-9, dose 10-1000 nM
[20] = test system: Epidermal growth factor receptor (Homo sapiens), P00533 [UNDEFINED MUTATION]; conditions: PC-9, dose 10-1000 nM; remark: listed apart in the source
[21] = test system: Epidermal growth factor receptor (Homo sapiens), P00533 [UNDEFINED MUTATION]; conditions: PC-9, dose 10-1000 nM; remark: listed apart in the source
[22] = test system: Epidermal growth factor receptor (Homo sapiens), P00533 [UNDEFINED MUTATION]; conditions: PC-9, dose 10-1000 nM; remark: listed apart in the source
BaF3 [23] = conditions: Mus musculus, dose 30-1000 nM, time 6.0 hrs
[24] = test system: Epidermal growth factor receptor (Homo sapiens), P00533 [UNDEFINED MUTATION]; conditions: MGH121, dose 500.0 nM, time 48.0 hrs
PC-9 [25] = conditions: Homo sapiens, dose 75.0 mg/kg, route po, time 60.0 day
PC-9 [26] = conditions: Homo sapiens, dose 75.0 mg/kg, route po, time 60.0 day; remark: listed apart in the source

Sequence of Epidermal growth factor receptor (Homo sapiens), P00533 [UNDEFINED MUTATION] (P00533 whole entry, looked up, change not shown): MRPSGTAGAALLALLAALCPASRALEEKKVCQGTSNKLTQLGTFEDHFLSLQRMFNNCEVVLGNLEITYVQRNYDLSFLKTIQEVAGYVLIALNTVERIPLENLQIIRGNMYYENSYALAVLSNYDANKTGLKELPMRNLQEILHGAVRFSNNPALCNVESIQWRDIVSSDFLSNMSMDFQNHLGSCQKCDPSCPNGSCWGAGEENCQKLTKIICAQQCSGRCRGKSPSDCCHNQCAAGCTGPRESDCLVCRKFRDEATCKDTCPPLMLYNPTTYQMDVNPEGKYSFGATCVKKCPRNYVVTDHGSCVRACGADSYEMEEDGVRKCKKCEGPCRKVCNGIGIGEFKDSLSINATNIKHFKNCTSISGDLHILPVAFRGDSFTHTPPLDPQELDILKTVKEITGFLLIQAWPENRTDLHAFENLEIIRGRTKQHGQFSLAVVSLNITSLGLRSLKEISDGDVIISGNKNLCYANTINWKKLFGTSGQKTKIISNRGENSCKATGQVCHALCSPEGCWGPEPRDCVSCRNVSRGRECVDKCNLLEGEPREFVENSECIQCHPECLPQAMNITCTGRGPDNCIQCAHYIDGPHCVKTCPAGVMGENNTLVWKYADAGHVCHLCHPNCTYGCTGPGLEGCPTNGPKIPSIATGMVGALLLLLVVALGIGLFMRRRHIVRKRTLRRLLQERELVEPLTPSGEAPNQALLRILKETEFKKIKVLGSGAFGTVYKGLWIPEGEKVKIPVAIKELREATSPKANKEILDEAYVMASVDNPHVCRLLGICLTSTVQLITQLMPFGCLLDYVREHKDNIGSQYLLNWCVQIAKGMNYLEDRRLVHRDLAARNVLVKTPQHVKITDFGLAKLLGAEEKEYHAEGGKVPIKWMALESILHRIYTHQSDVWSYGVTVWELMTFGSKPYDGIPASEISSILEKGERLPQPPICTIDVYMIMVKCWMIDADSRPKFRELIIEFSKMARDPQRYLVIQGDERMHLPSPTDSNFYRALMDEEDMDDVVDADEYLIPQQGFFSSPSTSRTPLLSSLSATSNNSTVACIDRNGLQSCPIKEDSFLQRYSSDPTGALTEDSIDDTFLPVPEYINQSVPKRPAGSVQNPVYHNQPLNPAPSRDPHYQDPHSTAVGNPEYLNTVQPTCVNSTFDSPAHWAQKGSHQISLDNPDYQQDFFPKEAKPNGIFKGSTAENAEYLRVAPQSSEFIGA

**Q.** Which inhibition (BaF3 [1]) does the source give for COc1cc(N2CCC(N3CCN(C)CC3)CC2)ccc1Nc1ncc(Cl)c(Nc2ccccc2P(C)(C)=O)n1 [BRIGATINIB] here?
**A.** Its inhibition is “Dose-Dependent Effect”.

**Q.** And the inhibition (BaF3 [2])?
**A.** Its inhibition is “Active”.

**Q.** And the inhibition (BaF3 [3])?
**A.** The inhibition was “Active”.

**Q.** And the inhibition (BaF3 [4])?
**A.** The inhibition was “Active”.

**Q.** And the inhibition (BaF3 [5])?
**A.** The inhibition was “Active”.

**Q.** And the inhibition (BaF3 [6])?
**A.** Its inhibition is “Active”.

**Q.** And the inhibition (BaF3 [7])?
**A.** The inhibition was “Active”.

**Q.** And the inhibition (BaF3 [8])?
**A.** Its inhibition is “Active”.

**Q.** What about the inhibition (PC-9 [9]) of the same compound?
**A.** Its inhibition is “Active”.

**Q.** What about the Activity (PC-9 [10]) of the same compound?
**A.** The Activity was “Active”.

**Q.** And the Activity (PC-9 [11])?
**A.** The Activity was “Active”.

**Q.** And the “fold change (FC)” value [12]?
**A.** Its value is about 3.

**Q.** What about the Activity (PC-9 [13]) of the same compound?
**A.** The Activity was “Active”.

**Q.** What about the Activity (PC-9 [14]) of the same compound?
**A.** Its Activity is “Active”.

**Q.** And the Activity (PC-9 [15])?
**A.** The Activity was “Active”.

**Q.** And the Activity (MGH121)?
**A.** Its Activity is “Active”.

**Q.** What about the Activity [16] of the same compound?
**A.** Its Activity is “Non-Toxic”.

**Q.** And the inhibition (BaF3 [17])?
**A.** The inhibition was “Dose-Dependent Effect”.

**Q.** And the inhibition (BaF3 [18])?
**A.** Its inhibition is “Active”.

**Q.** And the inhibition [19]?
**A.** The inhibition was “Active”.

**Q.** What about the inhibition [20] of the same compound?
**A.** The inhibition was “Active”.

**Q.** What about the inhibition [21] of the same compound?
**A.** The inhibition was “Active”.

**Q.** And the inhibition [22]?
**A.** The inhibition was “Active”.

**Q.** What about the inhibition (BaF3 [23]) of the same compound?
**A.** Its inhibition is “Active”.

**Q.** What about the inhibition [24] of the same compound?
**A.** Its inhibition is “inactive”.

**Q.** What about the inhibition (PC-9 [25]) of the same compound?
**A.** The inhibition was “Active”.

**Q.** What about the inhibition (PC-9 [26]) of the same compound?
**A.** Its inhibition is “Active”.
